The source made the active and inactive calls. The calls are words filed in the database; no cut-off is given here.
Assays:
HepG2 [1] = assay: Growth inhibition of human HepG2 cells at cytotoxic IC100 measured every 10 mins for first 24 hrs and every 30 mins for remaining 48 hrs by RT-CES analysis; format: functional, cell-based
HepG2 [2] = assay: Induction of apoptosis in human HepG2 cells assessed as accumulation at G2/M phase at cytotoxic IC100 measured after 48 hrs by propidium iodide staining based flow cytometry; format: functional, cell-based
Outline: (§1)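 After 24, 48 and 72 h, cells were fixed in ice-cold 70% ethanol for 3 h, stained with propidium iodide, and cell-cycle distribution was read on a MUSE Cell Analyzer.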

SNU-475 [3] = assay: Induction of apoptosis in human SNU475 cells assessed as accumulation at G2/M phase at cytotoxic IC100 measured after 48 hrs by propidium iodide staining based flow cytometry; format: functional, cell-based; outline: as §1
HepG2 [4] = assay: Induction of apoptosis in human HepG2 cells assessed as condensed nuclei at cytotoxic IC100 measured after 48 hrs by DAPI/Annexin-V-Fluos staining based fluorescent microscopic method; format: functional, cell-based
Outline: (§2)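 Cells on coverslips were treated after 24 h in culture and stained 48 h later with Annexin-V-Fluos plus DAPI nuclear stain. Cells were then examined by fluorescence microscopy for Annexin V-positive cells with condensed nuclei.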

HCT-116 = assay: Cytotoxicity against human HCT116 cells assessed as growth inhibition after 72 hrs by SRB assay; format: functional, cell-based; details: HCT-116, 72 h
Outline: (§3)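 Cells seeded at 2000–3000 per well and grown 24 h at 37C, then treated in triplicate with compounds dissolved in DMSO over a 40–0.3 range for 72 h. Cells were fixed with 10% TCA for 1 h, stained with 0.4% SRB in 1% acetic acid, washed with 1% acetic acid and air-dried. Bound dye was solubilized in 10 mM Tris base and read at 515 nm. % inhibition and IC50 were calculated against DMSO-only controls.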

HepG2 [5] = assay: Cytotoxicity against human HepG2 cells assessed as growth inhibition after 72 hrs by SRB assay; format: functional, cell-based; details: HepG2, 72 h; outline: as §3
HepG2 [6] = assay: Induction of apoptosis in human HepG2 cells assessed as accumulation at subG1 phase at cytotoxic IC100 measured after 72 hrs by propidium iodide staining based flow cytometry; format: functional, cell-based; outline: as §1
Homo sapiens = organism: Homo sapiens; assay: Inhibition of tubulin polymerization (unknown origin)
SNU-475 [7] = assay: Induction of apoptosis in human SNU475 cells assessed as condensed nuclei at cytotoxic IC100 measured after 48 hrs by DAPI/Annexin-V-Fluos staining based fluorescent microscopic method; format: functional, cell-based; outline: as §2
MCF7 = assay: Cytotoxicity against human MCF7 cells assessed as growth inhibition after 72 hrs by SRB assay; format: functional, cell-based; details: MCF7, 72 h; outline: as §3
SNU-475 [8] = assay: Induction of apoptosis in human SNU475 cells assessed as PARP cleavage at cytotoxic IC100 measured after 24 hrs by Western blot method; format: functional, cell-based
Huh-7 [9] = assay: Growth inhibition of human HuH7 cells at cytotoxic IC100 measured every 10 mins for first 24 hrs and every 30 mins for remaining 48 hrs by RT-CES analysis; format: functional, cell-based
SNU-475 [10] = assay: Induction of apoptosis in human SNU475 cells assessed as accumulation at subG1 phase at cytotoxic IC100 measured after 72 hrs by propidium iodide staining based flow cytometry; format: functional, cell-based; outline: as §1
Mahlavu [11] = assay: Cytotoxicity against human Mahlavu cells assessed as growth inhibition after 72 hrs by SRB assay; format: functional, cell-based; outline: as §3
SNU-475 [12] = assay: Growth inhibition of human SNU475 cells at cytotoxic IC100 measured every 10 mins for first 24 hrs and every 30 mins for remaining 48 hrs by RT-CES analysis; format: functional, cell-based
SNU-475 [13] = assay: Cytotoxicity against human SNU475 cells assessed as growth inhibition after 72 hrs by SRB assay; format: functional, cell-based; details: SNU-475, 72 h; outline: as §3
Huh-7 [14] = assay: Cytotoxicity against human HuH7 cells assessed as growth inhibition after 72 hrs by SRB assay; format: functional, cell-based; details: Huh-7, 72 h; outline: as §3
MCF-12A = assay: Cytotoxicity against human MCF12A cells assessed as growth inhibition after 72 hrs by SRB assay; format: cell-based; outline: as §3
Mahlavu [15] = assay: Growth inhibition of human Mahlavu cells at cytotoxic IC100 measured every 10 mins for first 24 hrs and every 30 mins for remaining 48 hrs by RT-CES analysis; format: functional, cell-based
HepG2 [16] = assay: Induction of apoptosis in human HepG2 cells assessed as PARP cleavage at cytotoxic IC100 measured after 24 hrs by Western blot method; format: functional, cell-based
HepG2 [17] = assay: Induction of apoptosis in human HepG2 cells assessed as condensed nuclei at cytotoxic IC100 measured after 72 hrs by light microscopic method; format: functional, cell-based
SNU-475 [18] = assay: Induction of apoptosis in human SNU475 cells assessed as condensed nuclei at cytotoxic IC100 measured after 72 hrs by light microscopic method; format: functional, cell-based
MRC5 = assay: Cytotoxicity against human MRC5 cells assessed as growth inhibition after 72 hrs by SRB assay; format: cell-based; outline: as §3
HepG2 [19] = assay: Induction of apoptosis in human HepG2 cells assessed as decrease in cyclin B1 protein expression level at cytotoxic IC100 measured after 24 hrs by Western blot method; format: functional, cell-based
[20] = biological target: G2/mitotic-specific cyclin-B1 (Homo sapiens) (UniProt P14635); assay: Inhibition of Cyclin B1 phosphorylation at Ser147 residue in human HepG2 cells at cytotoxic IC100 measured after 24 hrs by Western blot method; format: cell-based
[21] = biological target: T1, Retinoblastoma-associated protein (Homo sapiens) (UniProt P06400); assay: Inhibition of retinoblastoma phosphorylation in human SNU475 cells at cytotoxic IC100 measured after 24 hrs by Western blot method; format: cell-based
T1 sequence (whole entry): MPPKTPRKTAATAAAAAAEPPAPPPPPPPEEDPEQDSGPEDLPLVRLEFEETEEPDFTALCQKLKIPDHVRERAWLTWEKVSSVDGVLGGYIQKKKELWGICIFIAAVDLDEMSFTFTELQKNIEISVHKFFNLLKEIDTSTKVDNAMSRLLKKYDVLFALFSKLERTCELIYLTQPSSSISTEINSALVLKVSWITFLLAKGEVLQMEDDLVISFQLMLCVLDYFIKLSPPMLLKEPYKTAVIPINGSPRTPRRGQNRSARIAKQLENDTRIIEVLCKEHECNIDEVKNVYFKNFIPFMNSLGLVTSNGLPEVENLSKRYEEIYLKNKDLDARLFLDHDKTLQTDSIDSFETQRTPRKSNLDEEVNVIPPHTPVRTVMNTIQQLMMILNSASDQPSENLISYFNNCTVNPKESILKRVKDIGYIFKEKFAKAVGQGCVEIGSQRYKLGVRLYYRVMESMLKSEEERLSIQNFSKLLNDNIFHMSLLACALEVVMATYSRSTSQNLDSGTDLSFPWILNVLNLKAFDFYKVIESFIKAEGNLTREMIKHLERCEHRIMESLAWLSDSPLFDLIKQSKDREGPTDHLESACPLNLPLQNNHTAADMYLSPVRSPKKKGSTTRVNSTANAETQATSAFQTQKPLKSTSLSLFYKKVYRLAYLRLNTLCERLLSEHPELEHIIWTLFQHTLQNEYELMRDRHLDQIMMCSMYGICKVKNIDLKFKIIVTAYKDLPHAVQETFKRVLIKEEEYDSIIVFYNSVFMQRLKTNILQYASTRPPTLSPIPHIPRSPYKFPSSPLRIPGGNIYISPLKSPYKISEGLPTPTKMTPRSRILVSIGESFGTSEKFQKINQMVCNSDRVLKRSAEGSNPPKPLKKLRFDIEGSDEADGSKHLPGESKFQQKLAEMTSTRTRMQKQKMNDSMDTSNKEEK

HepG2 [22] = assay: Induction of apoptosis in human HepG2 cells assessed as decrease in CDK expression level at cytotoxic IC100 measured after 24 hrs by Western blot method; format: functional; set-up: scale not given: the % may be the effect or the level left
HepG2 [23] = assay: Increase in p21 protein expression in human HepG2 cells at cytotoxic IC100 measured after 24 hrs by Western blot method relative to control; format: functional
SNU-475 [24] = assay: Induction of apoptosis in human SNU475 cells assessed as decrease in CDK expression level at cytotoxic IC100 measured after 24 hrs by Western blot method; format: functional, cell-based
[25] = biological target: T1, Retinoblastoma-associated protein (Homo sapiens); assay: Inhibition of retinoblastoma phosphorylation in human HepG2 cells at cytotoxic IC100 measured after 24 hrs by Western blot method; format: cell-based
SNU-475 [26] = assay: Increase in p21 protein expression in human SNU475 cells at cytotoxic IC100 measured after 24 hrs by Western blot method relative to control; format: functional
[27] = Homo sapiens, MRC5, 72 h, read-out: IC50

Chain of G2/mitotic-specific cyclin-B1 (Homo sapiens) (P14635 whole entry): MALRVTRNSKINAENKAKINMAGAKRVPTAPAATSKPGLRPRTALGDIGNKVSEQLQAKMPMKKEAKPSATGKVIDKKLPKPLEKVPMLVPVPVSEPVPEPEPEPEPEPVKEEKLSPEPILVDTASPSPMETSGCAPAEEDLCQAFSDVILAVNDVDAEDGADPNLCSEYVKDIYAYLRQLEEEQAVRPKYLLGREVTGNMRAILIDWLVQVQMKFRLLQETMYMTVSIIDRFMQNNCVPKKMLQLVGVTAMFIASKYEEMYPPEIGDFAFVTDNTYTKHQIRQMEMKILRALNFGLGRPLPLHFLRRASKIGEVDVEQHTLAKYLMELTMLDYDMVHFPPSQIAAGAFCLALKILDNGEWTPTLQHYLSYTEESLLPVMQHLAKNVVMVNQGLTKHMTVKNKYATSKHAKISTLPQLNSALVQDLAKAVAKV

Structure (SMILES) | growth inhibition (GI) (HepG2 [1]) | Activity (HepG2 [2]) | Activity (SNU-475 [3]) | Activity (HepG2 [4]) | IC50 (HCT-116) [µM] | IC50 (HepG2 [5]) [µM] | inhibition (Homo sapiens) | Activity (SNU-475 [7]) | IC50 (MCF7) [µM] | Activity (SNU-475 [8]) | growth inhibition (GI) (Huh-7 [9]) | IC50 (Mahlavu [11]) [µM] | growth inhibition (GI) (SNU-475 [12]) | IC50 (SNU-475 [13]) [µM] | IC50 (Huh-7 [14]) [µM] | IC50 (MCF-12A) [µM] | growth inhibition (GI) (Mahlavu [15]) | Activity (HepG2 [16]) | Activity (HepG2 [17]) | Activity (SNU-475 [18]) | other results
COc1cc(OC)c(C(=O)/C=C/c2cn(-c3ccccc3)nc2-c2cccnc2)c(OC)c1 | Active | Active | Active | Active | 0.3 | 1.4 | inactive | Active | 1 | Active | Active | 1.1 | Active | 0.8 | 0.5 | 1.2 | Active | Active | Active | Active | Activity (HepG2 [6]): Active; Activity (SNU-475 [10]): Active; IC50 (MRC5; [27]): 1.3 µM
COc1cc(OC)c(C(=O)/C=C/c2cn(-c3ccccc3)nc2-c2ccncc2)c(OC)c1 | Active | – | – | Active | 0.6 | 1.7 | inactive | Active | 1.6 | Active | Active | 1.1 | Active | 1.4 | 2.6 | 8.2 | Active | Active | Active | Active | IC50 (MRC5; mrc5): Non-Toxic
COc1ccc(OC)c(C(=O)/C=C/c2cn(-c3ccccc3)nc2-c2cccnc2)c1 | Active | Active | Active | Active | 1 | 3.4 | inactive | Active | 1.5 | Active | Active | 2 | Active | 1.9 | 1.3 | 2.4 | Active | Active | Active | Active | Activity (HepG2 [19]): Active; inhibition [20]: 50%; inhibition [21]: Active; Activity (HepG2 [22]): 50%; Activity (HepG2 [6]): Active; fold change (FC) (HepG2 [23]): 5 - 6; Activity (SNU-475 [10]): Active; Activity (SNU-475 [24]): Active; inhibition [25]: Active; fold change (FC) (SNU-475 [26]): 2; IC50 (MRC5; [27]): 2.7 µM
COc1ccc(OC)c(C(=O)/C=C/c2cn(-c3ccccc3)nc2-c2ccncc2)c1 | Active | Active | Active | Active | 0.9 | 4.8 | inactive | Active | 1.4 | Active | Active | 1.6 | Active | 2 | 1.7 | 3 | Active | Active | Active | Active | Activity (HepG2 [19]): Active; inhibition [20]: 50%; inhibition [21]: Active; Activity (HepG2 [22]): 50%; Activity (HepG2 [6]): Active; fold change (FC) (HepG2 [23]): 5 - 6; Activity (SNU-475 [10]): Active; Activity (SNU-475 [24]): Active; inhibition [25]: Active; fold change (FC) (SNU-475 [26]): 2; IC50 (MRC5; [27]): 3.1 µM

From ChEMBL document CHEMBL4004857, “Synthesis and biological evaluation of novel pyrazolic chalcone derivatives as novel hepatocellular carcinoma therapeutics” (Eur J Med Chem, 2017)
